Measurements as given in ChEMBL document CHEMBL1141374 (J Med Chem, 2007).

Columns and labels:
OVCAR-8 = experiment: Growth inhibition in OVCAR8 cells; type: functional; details: Homo sapiens
SK-OV-3 = experiment: Growth inhibition in SKOV3 cells; type: functional; details: Homo sapiens
[1] = Growth inhibition in HCC15 cells; type: functional; details: Homo sapiens
EKVX = experiment: Growth inhibition in EKVX cells; type: functional; details: Homo sapiens
T47D = experiment: Growth inhibition in T47D cells; type: functional; details: Homo sapiens
K562 = experiment: Growth inhibition in K562 cells; type: functional; details: Homo sapiens
CAKI-1 = experiment: Growth inhibition in CAK1-1 cells; type: functional; details: Homo sapiens
IGROV-1 = experiment: Growth inhibition in IGROV1 cells; type: functional; details: Homo sapiens
U-251 = experiment: Growth inhibition in U251cells; type: functional; details: Homo sapiens
OVCAR-5 = experiment: Growth inhibition in OVCAR5 cells; type: functional; details: Homo sapiens
M14 = experiment: Growth inhibition in M14 cells; type: functional; details: Homo sapiens
KM12 = experiment: Growth inhibition in KM12 cells; type: functional; details: Homo sapiens
NCI-H23 = experiment: Growth inhibition in NCI-H23 cells; type: functional; details: Homo sapiens
LOX IMVI = experiment: Growth inhibition in LOX IMVI cells; type: functional; details: Homo sapiens
HeLa = experiment: Cytotoxicity against HeLa cell line; type: cell-based; details: Homo sapiens
Outline: (§1)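 Log-phase cells were diluted to 20 000–30 000 cells/mL, seeded, and left to attach overnight. They were then exposed to compounds at 10^–5–10^–12 M for 72 h at 37 °C in 5% CO2. Viable cells were measured by MTT, with absorbance read at 595 nm. Each compound ran in triplicate in at least three independent assays. IC50 came from nonlinear regression, and average values were reported.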

CCRF-CEM = experiment: Growth inhibition in CCRF-CEM cells; type: functional; details: Homo sapiens
NCI/ADR-RES = experiment: Growth inhibition in NCI/ADR-RES cells; type: functional; details: Homo sapiens
SK-MEL-5 = experiment: Growth inhibition in SK-MEL-5 cells; type: functional; details: Homo sapiens
A549 = experiment: Growth inhibition in A549 cells; type: functional; details: Homo sapiens
HOP-62 = experiment: Growth inhibition in HOP62 cells; type: functional; details: Homo sapiens
COLO 205 = experiment: Growth inhibition in COLO205 cells; type: functional; details: Homo sapiens
HT-29 = experiment: Growth inhibition in HT29 cells; type: functional; details: Homo sapiens
SNB-75 = experiment: Growth inhibition in SNB75 cells; type: functional; details: Homo sapiens
NCI-H460 = experiment: Growth inhibition in NCI-H460 cells; type: functional; details: Homo sapiens
OVCAR-3 = experiment: Growth inhibition in OVCAR-3 cells; type: functional; details: Homo sapiens
SW-620 = experiment: Growth inhibition in SW620 cells; type: functional; details: Homo sapiens
NCI-H522 = experiment: Growth inhibition in NCI-H522 cells; type: functional; details: Homo sapiens
[2] = Cytotoxicity against P-glycoprotein-overexpressing KB-V1 cell line; type: cell-based; details: Homo sapiens; outline: as §1
HL-60 = experiment: Growth inhibition in HL60 cells; type: functional; details: Homo sapiens
ACHN = experiment: Growth inhibition in ACHN cells; type: functional; details: Homo sapiens
UO-31 = experiment: Growth inhibition in UO31 cells; type: functional; details: Homo sapiens
SN12C = experiment: Growth inhibition in SN12C cells; type: functional; details: Homo sapiens
NCI-H226 = experiment: Growth inhibition in NCI-H226 cells; type: functional; details: Homo sapiens
NCI-H322M = experiment: Growth inhibition in NCI-H322M cells; type: functional; details: Homo sapiens
[3] = Growth inhibition in HCC116 cells; type: functional; details: Homo sapiens
BT-549 = experiment: Growth inhibition in BT549 cells; type: functional; details: Homo sapiens
SNB-19 = experiment: Growth inhibition in SNB19 cells; type: functional; details: Homo sapiens
SK-MEL-28 = experiment: Growth inhibition in SK-MEL-28 cells; type: functional; details: Homo sapiens
MDA-MB-435 = experiment: Growth inhibition in MDA-MB-435 cells; type: functional; details: Homo sapiens
MCF7 = experiment: Growth inhibition in MCF7 cells; type: functional; details: Homo sapiens
OVCAR-4 = experiment: Growth inhibition in OVCAR4 cells; type: functional; details: Homo sapiens
SF-539 = experiment: Growth inhibition in SF539 cells; type: functional; details: Homo sapiens
DU-145 = experiment: Growth inhibition in DU145 cells; type: functional; details: Homo sapiens
UACC-257 = experiment: Growth inhibition in UACC257 cells; type: functional; details: Homo sapiens
786-0 = experiment: Growth inhibition in 786-0 cells; type: functional; details: Homo sapiens
[4] = Cytotoxicity against KB-3-1 cell line; type: cell-based; details: Homo sapiens; outline: as §1
PC-3 = experiment: Growth inhibition in PC3 cells; type: functional; details: Homo sapiens
HCC 2998 = experiment: Growth inhibition in HCC2998 cells; type: functional; details: Homo sapiens
HCT-116 = experiment: Cytotoxicity against HCT116 cell line; type: cell-based; details: Homo sapiens; outline: as §1
RXF 393 = experiment: Growth inhibition in RXF393 cells; type: functional; details: Homo sapiens
A498 = experiment: Growth inhibition in A498 cells; type: functional; details: Homo sapiens
HOP-92 = experiment: Growth inhibition in HOP92 cells; type: functional; details: Homo sapiens
UACC-62 = experiment: Growth inhibition in UACC62 cells; type: functional; details: Homo sapiens
SF-268 = experiment: Growth inhibition in SF268 cells; type: functional; details: Homo sapiens
TK-10 = experiment: Growth inhibition in TK10 cells; type: functional; details: Homo sapiens
ZR-75-1 = experiment: Cytotoxicity against ZR-75-1 cell line; type: cell-based; details: Homo sapiens; outline: as §1
SF-295 = experiment: Growth inhibition in SF295 cells; type: functional; details: Homo sapiens
[5] = Growth inhibition in HS 578T cells; type: functional; details: Homo sapiens
[6] = Growth inhibition in MDA-MB-231/ATCC cells; type: functional; details: Homo sapiens
SK-MEL-2 = experiment: Growth inhibition in SK-MEL-2 cells; type: functional; details: Homo sapiens
Tubulin = experiment: Inhibition of tubulin polymerization; type: protein-complex assay, Homo sapiens
Outline: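 Kit-based assay run per the manufacturer's instructions. Tubulin (>99% pure, 3 mg/mL) in G-PEM buffer, in a prewarmed plate with compound at 0.03–30 μM. OD340 nm read every 60 s at 37 °C for 1 h.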

With `COc1ccc(-n2cnnc2-c2cc(OC)c(OC)c(OC)c2)cc1F` the GI50 (OVCAR-8) was 6.31 µM, the GI50 (SK-OV-3) was 8.32 µM and the GI50 [1] was 1.66 µM. The GI50 (EKVX) was 89.1 µM, the GI50 (T47D) was > 100 µM and the GI50 (K562) was 0.759 µM. For the same compound, the GI50 (CAKI-1) was 2.95 µM, the GI50 (IGROV-1) was 4.9 µM and the GI50 (U-251) was 5.13 µM. It also gave a GI50 (OVCAR-5) of 5.62 µM, a GI50 (M14) of 2.24 µM and a GI50 (KM12) of 1.45 µM. For the same compound, the GI50 (NCI-H23) was 2.24 µM, the GI50 (LOX IMVI) was 5.13 µM and the IC50 (HeLa) was 0.173 µM. It also gave a GI50 (CCRF-CEM) of 2.57 µM, a GI50 (NCI/ADR-RES) of 2 µM and a GI50 (SK-MEL-5) of 2.57 µM. It also gave a GI50 (A549) of 12 µM, a GI50 (HOP-62) of 2.04 µM and a GI50 (COLO 205) of 3.98 µM. For the same compound, the GI50 (HT-29) was 3.16 µM, the GI50 (SNB-75) was 3.02 µM and the GI50 (NCI-H460) was 3.16 µM. The GI50 (OVCAR-3) was 2.09 µM, the GI50 (SW-620) was 4.07 µM and the GI50 (NCI-H522) was 4.57 µM. The IC50 [2] was 1.48 µM, the GI50 (HL-60) was 6.03 µM and the GI50 (ACHN) was 5.62 µM. The GI50 (UO-31) was 17.8 µM, the GI50 (SN12C) was 4.68 µM and the GI50 (NCI-H226) was 7.08 µM. For the same compound, the GI50 (NCI-H322M) was 8.13 µM, the GI50 [3] was 3.02 µM and the GI50 (BT-549) was 9.33 µM. The GI50 (SNB-19) was 6.31 µM, the GI50 (SK-MEL-28) was 39.8 µM and the GI50 (MDA-MB-435) was 0.331 µM. For the same compound, the GI50 (MCF7) was 1 µM, the GI50 (OVCAR-4) was 5.25 µM and the GI50 (SF-539) was 3.89 µM. The GI50 (DU-145) was 4.79 µM, the GI50 (UACC-257) was > 100 µM and the GI50 (786-0) was 3.16 µM. It also gave an IC50 [4] of 0.399 µM, a GI50 (PC-3) of 3.02 µM and a GI50 (HCC 2998) of 0.631 µM. The IC50 (HCT-116) was 0.365 µM, the GI50 (RXF 393) was 1.7 µM and the GI50 (A498) was 8.13 µM. The GI50 (HOP-92) was 5.37 µM, the GI50 (UACC-62) was 3.63 µM and the GI50 (SF-268) was 9.33 µM. The GI50 (TK-10) was > 100 µM, the IC50 (ZR-75-1) was 0.367 µM and the GI50 (SF-295) was 1.86 µM. The GI50 [5] was 6.46 µM and the GI50 [6] was 6.46 µM.

With `COc1ccc(-n2cnnc2-c2cc(OC)c(OC)c(OC)c2)cc1O` the GI50 (SK-MEL-2) was 0.724 µM, the GI50 (OVCAR-8) was 0.977 µM and the GI50 (SK-OV-3) was 0.316 µM. For the same compound, the GI50 [1] was 0.631 µM, the GI50 (T47D) was 0.269 µM and the GI50 (K562) was 0.209 µM. For the same compound, the GI50 (CAKI-1) was 0.708 µM, the GI50 (IGROV-1) was 0.447 µM and the GI50 (U-251) was 0.407 µM. For the same compound, the GI50 (OVCAR-5) was 1.95 µM, the GI50 (M14) was 0.295 µM and the GI50 (KM12) was 0.141 µM. It also gave a GI50 (NCI-H23) of 4.27 µM, a GI50 (LOX IMVI) of 0.55 µM and an IC50 (HeLa) of 0.025 µM. The GI50 (CCRF-CEM) was 0.295 µM, the GI50 (NCI/ADR-RES) was 1.55 µM and the GI50 (SK-MEL-5) was 0.288 µM. It also gave a GI50 (A549) of 1 µM, a GI50 (HOP-62) of 0.49 µM and a GI50 (COLO 205) of 1.17 µM. For the same compound, the GI50 (HT-29) was 2.88 µM, the GI50 (SNB-75) was 0.251 µM and the GI50 (NCI-H460) was 0.407 µM. It also gave an IC50 (Tubulin) of 6 µM, a GI50 (OVCAR-3) of 0.195 µM and a GI50 (SW-620) of 0.38 µM. It also gave a GI50 (NCI-H522) of 0.263 µM, an IC50 [2] of 0.544 µM and a GI50 (HL-60) of 0.389 µM. It also gave a GI50 (ACHN) of 0.417 µM, a GI50 (UO-31) of 0.501 µM and a GI50 (SN12C) of 0.603 µM. The GI50 (NCI-H226) was > 100 µM, the GI50 (NCI-H322M) was 91.2 µM and the GI50 [3] was 0.398 µM. For the same compound, the GI50 (BT-549) was 3.63 µM, the GI50 (SNB-19) was 0.407 µM and the GI50 (SK-MEL-28) was 0.427 µM. For the same compound, the GI50 (MDA-MB-435) was 0.0246 µM, the GI50 (MCF7) was 0.617 µM and the GI50 (OVCAR-4) was 0.417 µM. The GI50 (SF-539) was 0.372 µM, the GI50 (DU-145) was 0.661 µM and the GI50 (UACC-257) was > 100 µM. It also gave a GI50 (786-0) of 0.501 µM, an IC50 [4] of 0.0573 µM and a GI50 (PC-3) of 0.288 µM. It also gave a GI50 (HCC 2998) of 0.933 µM, an IC50 (HCT-116) of 0.0889 µM and a GI50 (RXF 393) of 0.309 µM. For the same compound, the GI50 (A498) was 0.417 µM, the GI50 (HOP-92) was 0.617 µM and the GI50 (UACC-62) was 0.407 µM. The GI50 (SF-268) was 0.257 µM, the GI50 (TK-10) was 7.41 µM and the IC50 (ZR-75-1) was 0.141 µM. For the same compound, the GI50 (SF-295) was 0.302 µM, the GI50 [5] was 0.363 µM and the GI50 [6] was 0.977 µM.
